Measurements from ChEMBL document CHEMBL1149785, “Synthesis and biological evaluation of helicid analogues as novel acetylcholinesterase inhibitors” (Eur J Med Chem, 2008).
Active and inactive are the calls of the source. The calls are words filed in the database; no cut-off is given here.

Key:
[1] = biological target: Cholinesterase (Equus caballus, UniProt P81908); experiment: Inhibition of horse serum BuChE by Ellman's method
[2] = biological target: Acetylcholinesterase (Electrophorus electricus, UniProt O42275); experiment: Inhibition of Electrophorus electricus AChE by Ellman's method
Chain of Acetylcholinesterase (O42275 whole entry): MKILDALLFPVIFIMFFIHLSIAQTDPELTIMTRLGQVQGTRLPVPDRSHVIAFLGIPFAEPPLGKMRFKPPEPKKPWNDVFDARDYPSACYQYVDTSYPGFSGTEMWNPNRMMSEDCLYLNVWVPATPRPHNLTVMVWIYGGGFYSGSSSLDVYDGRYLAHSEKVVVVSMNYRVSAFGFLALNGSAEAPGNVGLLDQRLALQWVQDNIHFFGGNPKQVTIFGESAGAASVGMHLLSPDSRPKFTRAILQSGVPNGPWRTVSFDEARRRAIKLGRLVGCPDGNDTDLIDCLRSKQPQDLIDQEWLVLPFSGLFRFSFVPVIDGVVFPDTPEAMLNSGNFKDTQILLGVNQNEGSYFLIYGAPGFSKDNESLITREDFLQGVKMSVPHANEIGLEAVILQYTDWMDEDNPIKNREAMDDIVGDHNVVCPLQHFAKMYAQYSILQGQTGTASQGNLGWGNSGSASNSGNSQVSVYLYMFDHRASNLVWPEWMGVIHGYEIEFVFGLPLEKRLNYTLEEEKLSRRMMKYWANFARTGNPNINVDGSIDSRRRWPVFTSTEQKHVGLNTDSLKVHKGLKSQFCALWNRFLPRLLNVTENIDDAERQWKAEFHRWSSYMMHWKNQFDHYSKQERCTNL

[3] = biological target: Cholinesterase (Equus caballus) (UniProt P81908); experiment: Inhibition of horse serum BuChE upto 500 uM by Ellman's method
Chain of Cholinesterase (Equus caballus) (P81908 whole entry): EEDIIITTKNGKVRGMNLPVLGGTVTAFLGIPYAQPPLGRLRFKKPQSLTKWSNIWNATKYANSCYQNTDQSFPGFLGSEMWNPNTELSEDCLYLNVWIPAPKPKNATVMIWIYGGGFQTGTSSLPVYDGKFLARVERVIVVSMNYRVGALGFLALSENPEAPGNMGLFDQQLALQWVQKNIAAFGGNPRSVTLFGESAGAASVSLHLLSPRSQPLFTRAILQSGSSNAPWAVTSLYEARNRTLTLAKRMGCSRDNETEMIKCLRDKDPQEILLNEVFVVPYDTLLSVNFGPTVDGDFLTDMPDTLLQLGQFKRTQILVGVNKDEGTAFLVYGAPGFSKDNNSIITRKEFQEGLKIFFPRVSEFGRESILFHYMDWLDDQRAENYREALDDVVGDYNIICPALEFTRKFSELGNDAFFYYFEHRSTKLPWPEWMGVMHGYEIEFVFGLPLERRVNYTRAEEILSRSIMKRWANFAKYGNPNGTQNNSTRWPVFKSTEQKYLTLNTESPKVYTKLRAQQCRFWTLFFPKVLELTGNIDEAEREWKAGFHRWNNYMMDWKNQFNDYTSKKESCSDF
In short: (§1)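 Modified Ellman assay with acetylthiocholine (AChE) or butyrylthiocholine (BuChE) as substrate, from 0.075 M stock solutions, and DTNB from a 0.01 M stock, in phosphate buffer. Enzyme, DTNB and test compound were pre-incubated for 15 min at 37 °C, then substrate was added. Absorbance was read at 412 nm for 1 min. Five concentrations, normally 10^-4 to 10^-9 M, each in triplicate.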

[4] = biological target: 4-aminobutyrate aminotransferase, mitochondrial (Homo sapiens, UniProt P80404); experiment: Inhibition of GABA transaminase
Chain of 4-aminobutyrate aminotransferase, mitochondrial (P80404 whole entry): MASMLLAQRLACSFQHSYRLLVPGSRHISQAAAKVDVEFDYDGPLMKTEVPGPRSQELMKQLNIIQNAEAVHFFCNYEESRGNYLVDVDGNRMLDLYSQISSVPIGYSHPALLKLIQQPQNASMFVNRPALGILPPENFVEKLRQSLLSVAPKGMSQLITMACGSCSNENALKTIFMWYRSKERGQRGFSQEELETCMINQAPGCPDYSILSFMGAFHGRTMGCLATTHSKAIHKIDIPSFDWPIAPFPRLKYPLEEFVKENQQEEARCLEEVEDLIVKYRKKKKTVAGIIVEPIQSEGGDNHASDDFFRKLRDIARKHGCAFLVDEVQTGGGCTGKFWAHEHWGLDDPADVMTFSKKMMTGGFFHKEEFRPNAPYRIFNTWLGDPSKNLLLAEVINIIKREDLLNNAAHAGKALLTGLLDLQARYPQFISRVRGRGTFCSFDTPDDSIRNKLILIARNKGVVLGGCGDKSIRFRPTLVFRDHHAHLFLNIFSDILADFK

[5] = biological target: Acetylcholinesterase (Electrophorus electricus) (UniProt O42275); experiment: Inhibition of Electrophorus electricus AChE upto 500 uM by Ellman's method; in short: as §1
Chain of Acetylcholinesterase (Electrophorus electricus) (O42275 24-633 limits assumed): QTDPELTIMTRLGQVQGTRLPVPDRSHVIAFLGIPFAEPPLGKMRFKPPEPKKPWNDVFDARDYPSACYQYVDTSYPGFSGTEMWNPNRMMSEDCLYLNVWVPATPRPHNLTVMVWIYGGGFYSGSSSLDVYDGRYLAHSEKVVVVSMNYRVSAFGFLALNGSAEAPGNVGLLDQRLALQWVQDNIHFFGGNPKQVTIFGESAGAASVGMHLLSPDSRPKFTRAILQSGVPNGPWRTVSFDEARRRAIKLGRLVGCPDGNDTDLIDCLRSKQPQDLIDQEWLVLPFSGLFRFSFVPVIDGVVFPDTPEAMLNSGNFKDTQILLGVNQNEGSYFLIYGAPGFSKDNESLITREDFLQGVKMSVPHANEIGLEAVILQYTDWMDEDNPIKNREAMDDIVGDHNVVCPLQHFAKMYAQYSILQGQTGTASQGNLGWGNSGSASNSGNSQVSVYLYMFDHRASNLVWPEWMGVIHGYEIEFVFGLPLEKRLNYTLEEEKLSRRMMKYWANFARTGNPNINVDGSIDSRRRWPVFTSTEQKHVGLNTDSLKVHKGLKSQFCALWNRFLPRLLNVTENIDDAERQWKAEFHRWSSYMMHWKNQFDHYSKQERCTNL

Chain of Cholinesterase (P81908 whole entry): as the sequence (P81908 whole entry) above

Row | Compound | IC50 [2] [µM] | Activity [3] | also measured
1 | NC(=O)N/N=C/c1ccc(O[C@@H]2OC[C@@H](OC(=O)c3ccccc3)[C@@H](OC(=O)c3ccccc3)[C@H]2OC(=O)c2ccccc2)cc1 | 7.07 | – | IC50 [1]: 48.7 µM
2 | O=Cc1ccc(O[C@@H]2OC[C@@H](OC(=O)c3ccccc3)[C@@H](OC(=O)c3ccccc3)[C@H]2OC(=O)c2ccccc2)cc1 | 14 | – | IC50 [1]: 64.3 µM
3 | OC[C@H]1O[C@@H](Oc2ccc(/C=N/O)cc2)[C@H](O)[C@@H](O)[C@@H]1O | – | inactive | –
4 | O=Cc1ccc(O)cc1 [4-HYDROXYBENZALDEHYDE] | – | – | IC50 [4]: 33.6 µM
5 | CO/N=C\c1ccc(O[C@@H]2O[C@H](CO)[C@@H](O)[C@H](O)[C@H]2O)cc1 | 0.49 | inactive | Ki [2]: 0.13 µM
6 | O=Cc1ccc(O[C@@H]2OC[C@@H](OC(=O)c3ccccc3)[C@H](OC(=O)c3ccccc3)[C@H]2OC(=O)c2ccccc2)cc1 | 35 | inactive | –
7 | CC(=O)OC[C@H]1O[C@@H](Oc2ccc(/C=N/NC(N)=O)cc2)[C@H](OC(C)=O)[C@@H](OC(C)=O)[C@@H]1OC(C)=O | 143 | inactive | –
8 | CC(=O)OC[C@H]1O[C@@H](Oc2ccc(/C=N/O)cc2)[C@H](OC(C)=O)[C@@H](OC(C)=O)[C@@H]1OC(C)=O | – | inactive | –
9 | CC(=O)OC[C@H]1O[C@@H](Oc2ccc(C=O)cc2)[C@H](OC(C)=O)[C@@H](OC(C)=O)[C@@H]1OC(C)=O | 1.5 | inactive | –
10 | O=Cc1ccc(O[C@@H]2OC[C@@H](O)[C@@H](O)[C@H]2O)cc1 | 0.2 | inactive | Ki [2]: 0.51 µM
11 | CO/N=C\c1ccc(O[C@@H]2OC[C@@H](OC(=O)c3ccccc3)[C@@H](OC(=O)c3ccccc3)[C@H]2OC(=O)c2ccccc2)cc1 | 3.08 | – | IC50 [1]: 45.8 µM
12 | NC(=S)N/N=C/c1ccc(O[C@@H]2OC[C@@H](OC(=O)c3ccccc3)[C@@H](OC(=O)c3ccccc3)[C@H]2OC(=O)c2ccccc2)cc1 | 46.4 | – | IC50 [1]: 71.8 µM
13 | CC(=O)OC[C@H]1O[C@@H](Oc2ccc(/C=N/NC(N)=S)cc2)[C@H](OC(C)=O)[C@@H](OC(C)=O)[C@@H]1OC(C)=O | 21.5 | inactive | –
14 | O=Cc1ccc(O[C@@H]2O[C@H](CO)[C@@H](O)[C@@H](O)[C@H]2O)cc1 | – | inactive | Activity [5]: inactive
15 | CC(=O)OC[C@H]1O[C@@H](Oc2ccc(C=O)cc2)[C@H](OC(C)=O)[C@@H](OC(C)=O)[C@H]1OC(C)=O | 45.4 | inactive | –
16 | NC(=S)N/N=C/c1ccc(O[C@@H]2O[C@H](CO)[C@@H](O)[C@H](O)[C@H]2O)cc1 | 22.9 | inactive | –
17 | NC(=O)N/N=C/c1ccc(O[C@@H]2O[C@H](CO)[C@@H](O)[C@H](O)[C@H]2O)cc1 | 121 | inactive | –
18 | CC(=O)OC[C@H]1O[C@@H](O[C@H]2[C@H](OC(C)=O)[C@@H](OC(C)=O)[C@H](Oc3ccc(C=O)cc3)O[C@@H]2COC(C)=O)[C@H](OC(C)=O)[C@@H](OC(C)=O)[C@H]1OC(C)=O | – | inactive | Activity [5]: inactive
19 | CC(=O)OC[C@H]1O[C@@H](Oc2ccc(C=O)cc2)[C@H](OC(C)=O)[C@H](OC(C)=O)[C@@H]1OC(C)=O | – | inactive | Activity [5]: inactive
20 | CO/N=C\c1ccc(O[C@@H]2O[C@H](COC(C)=O)[C@@H](OC(C)=O)[C@H](OC(C)=O)[C@H]2OC(C)=O)cc1 | 15.1 | inactive | –
21 | O=Cc1ccc(O[C@@H]2O[C@H](CO)[C@@H](O)[C@H](O)[C@H]2O)cc1 | 0.45 | inactive | Ki [2]: 0.73 µM
